Eight compounds from ChEMBL document CHEMBL1147925, “First pharmacophore-based identification of androgen receptor down-regulating agents: discovery of potent anti-prostate cancer agents” (Bioorg Med Chem, 2007) can be followed below.

Structures are written as SMILES. Bounds are passed on as bounds.

The subject of experiment [1] is LNCaP. The experiment can be described thus: Decrease in androgen receptor protein expression in LNCaP cells by Western blotting. The experiment is classed as functional, cell-based. As to conditions: Homo sapiens. The procedure, abridged: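 Whole-cell lysates were made in 0.1M Tris/0.5% Triton X-100 with protease inhibitor, and protein was measured by Bradford. Samples were run on 10% SDS-PAGE and immunoblotted with anti-AR monoclonal AR441 (1:500), HRP secondary and ECL. Signal was normalized to β-actin, and EC50 was taken from dose-response curves.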
In general terms: A western blot detects proteins with antibodies after separation by electrophoresis.

The test system of experiment [2] is LNCaP. The experiment can be described thus: Growth inhibition of human LNCaP cells after 5 days by MTT colorimetric assay. Conditions: 120 h.

Turning to `O=C(O)c1ccccc1Nc1cccc(C(F)(F)F)c1` [FLUFENAMIC ACID], the EC50 – broadly, the concentration at which the effect is half-maximal – with LNCaP [1] stood at 200 µM.

As for `Cc1ccc(S(=O)(=O)Nc2ccc(C)cc2[N+](=O)[O-])cc1`, in the experiment with LNCaP [1], the EC50 worked out at 76 µM. In the experiment on LNCaP [2], the IC50 (usually the point on the concentration scale where inhibition reaches its midpoint) worked out at 39.8 µM.

In the case of `CSc1ccc(OS(=O)(=O)c2cccc3nsnc23)cc1`, in the experiment on LNCaP [1], a half-maximal effect (EC50) was put at 17.5 µM. Also, the IC50 in the experiment on LNCaP [2] was greater than 50 µM.

In the experiment with LNCaP [1], `O=C(CNCCCc1ccccc1)c1ccc(O)c(O)c1` gave an EC50 of 43.5 µM. The same compound displayed an IC50 with LNCaP [2] of 26.9 µM.

Turning to `CCOC(=O)c1ccccc1OC(=O)Oc1ccccc1C(=O)OCC`, a half-maximal response with LNCaP [1] (EC50) required 65.5 µM. In the experiment with LNCaP [2], the IC50 is 4.5 µM.

For the compound `CCN(CCO)C(C(=O)c1ccc(Cl)cc1)c1ccc(Cl)cc1` (centres undefined), in the experiment on LNCaP [1], the midpoint of the response, the EC50, lay at 39.5 µM. The compound also yielded an IC50 in the experiment on LNCaP [2] of 8.31 µM.

Turning to `COc1cc(/C=C/C(=O)CC(=O)/C=C/c2ccc(O)c(OC)c2)ccc1O` [CURCUMIN], a half-maximal response with LNCaP [1] (EC50) required 35 µM.

For `O=c1cc(CO)oc(C(Nc2ccccc2)c2ccccc2)c1O` (centres undefined), a half-maximal effect in the experiment with LNCaP [1] (EC50) was put at 212 µM. Further, the IC50 with LNCaP [2] was 20.9 µM.
